The nature of data set [1]: Drug excretion in bile duct cannulated Sprague-Dawley rat bile at 2 mg/kg, iv administered as single dose after 24 hrs by LCMS analysis. Type of data set: ADME, organism-based. The conditions noted are these: read-out: Drug excretion. An outline of the steps:
(§1)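 Bile duct-cannulated SD rats given single i.v. dose in saline; urine and bile collected over 24 h. Unchanged drug quantified by LC-MS/MS and expressed as cumulative % of dose; mean ± SD of three animals.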

The nature of data set [2]: Drug uptake in Sprague-Dawley rat kidney at 0.3 mg/kg, iv administered as single dose after 24 hrs by LCMS analysis. Type of data set: ADME, organism-based. As to conditions: read-out: Drug uptake. An outline of the steps: (§2)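 Fasted male SD rats given single i.v. dose in saline; animals euthanized at 2, 24 and 72 h, kidneys homogenized in purified water and unchanged drug measured by LC-MS/MS (ng/g tissue). Mean ± SD of three animals; 72 h level also expressed relative to 2 h value.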

Data set [3] in a line: Drug excretion in bile duct cannulated Sprague-Dawley rat urine at 2 mg/kg, iv administered as single dose after 24 hrs by LCMS analysis. Type of data set: ADME, organism-based. As to conditions: read-out: Drug excretion. The procedure, abridged: as §1
Data set [4] is described as follows: Drug uptake in Sprague-Dawley rat kidney at 0.3 mg/kg, iv administered as single dose after 72 hrs by LCMS analysis. The conditions noted are these: read-out: Drug uptake. Type of data set: ADME, organism-based. An outline of the steps: as §2
Data set [5] in a line: Drug uptake in Sprague-Dawley rat kidney at 0.3 mg/kg, iv administered as single dose after 2 hrs by LCMS analysis. Type of data set: ADME, organism-based. The conditions noted are these: read-out: Drug uptake. The procedure, abridged:
as §2

Data set [6] is described as follows: Drug uptake in Sprague-Dawley rat kidney assessed as unchanged drug level at 0.3 mg/kg, iv administered as single dose after 72 hrs by LCMS analysis relative to control. Type of data set: ADME, organism-based. As to conditions: in vivo. The procedure, abridged: as §2
In data set [7] the target is T1, Sodium/glucose cotransporter 2 (Homo sapiens, UniProt P31639).
T1 sequence (P31639 whole entry): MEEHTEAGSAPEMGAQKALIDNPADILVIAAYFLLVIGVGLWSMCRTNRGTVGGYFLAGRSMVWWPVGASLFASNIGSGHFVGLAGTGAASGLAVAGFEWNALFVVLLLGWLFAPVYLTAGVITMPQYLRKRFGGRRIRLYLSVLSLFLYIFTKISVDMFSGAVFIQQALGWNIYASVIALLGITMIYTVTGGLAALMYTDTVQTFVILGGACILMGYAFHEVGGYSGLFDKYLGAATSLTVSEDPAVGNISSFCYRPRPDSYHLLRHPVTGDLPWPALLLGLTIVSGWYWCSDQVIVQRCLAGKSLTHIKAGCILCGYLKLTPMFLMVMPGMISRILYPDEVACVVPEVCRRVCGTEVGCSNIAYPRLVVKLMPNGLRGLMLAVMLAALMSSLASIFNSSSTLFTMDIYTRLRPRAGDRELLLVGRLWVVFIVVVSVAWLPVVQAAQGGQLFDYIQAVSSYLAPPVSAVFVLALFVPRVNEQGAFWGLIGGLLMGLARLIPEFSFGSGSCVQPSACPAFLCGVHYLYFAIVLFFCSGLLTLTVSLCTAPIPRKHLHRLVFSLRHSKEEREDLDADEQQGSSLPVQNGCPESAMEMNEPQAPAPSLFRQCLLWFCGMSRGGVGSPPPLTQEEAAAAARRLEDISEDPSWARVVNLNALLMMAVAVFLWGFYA
In words: Inhibition of human SGLT2 expressed in CHOK1 cells assessed as reduction in sodium-dependent glucose uptake after 1 hr in presence of [14C]-methyl-alpha -D-glucopyranoside by microbeta counting method. Type of data set: cell-based. The procedure, abridged: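 Human SGLT2 stably expressed in CHO-K1 cells; 20 min Na-free choline pretreatment, then Na+ uptake buffer pH 7.4 with 1 mM methyl-α-D-glucopyranoside containing [14C] label plus compound, 1 h at 37 °C. Washed, NaOH lysis, scintillation counting; Na-free buffer for background. IC50 from six concentrations relative to uninhibited uptake; mean of at least two experiments.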

In data set [8] the target is T2, Sodium/glucose cotransporter 1 (Homo sapiens, UniProt P13866).
T2 sequence (P13866 whole entry): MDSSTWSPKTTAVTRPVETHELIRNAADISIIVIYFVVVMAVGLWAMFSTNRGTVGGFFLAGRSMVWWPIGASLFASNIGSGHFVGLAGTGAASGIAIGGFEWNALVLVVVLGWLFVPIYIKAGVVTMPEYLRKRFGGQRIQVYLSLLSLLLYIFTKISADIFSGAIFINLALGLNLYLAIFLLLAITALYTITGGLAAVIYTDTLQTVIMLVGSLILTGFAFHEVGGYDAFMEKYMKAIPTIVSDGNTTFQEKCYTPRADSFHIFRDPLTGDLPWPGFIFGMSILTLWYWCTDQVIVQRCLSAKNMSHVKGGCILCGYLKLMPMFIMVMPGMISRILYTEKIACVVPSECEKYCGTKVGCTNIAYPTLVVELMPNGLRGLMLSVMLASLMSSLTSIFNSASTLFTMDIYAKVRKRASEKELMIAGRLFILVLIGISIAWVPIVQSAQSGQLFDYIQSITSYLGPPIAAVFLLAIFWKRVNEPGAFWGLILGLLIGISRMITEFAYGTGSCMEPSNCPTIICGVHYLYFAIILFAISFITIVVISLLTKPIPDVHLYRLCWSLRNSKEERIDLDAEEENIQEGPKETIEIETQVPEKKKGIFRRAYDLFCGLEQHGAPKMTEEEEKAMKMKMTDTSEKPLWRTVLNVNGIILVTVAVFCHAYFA
In words: Inhibition of human SGLT1 expressed in CHOK1 cells assessed as reduction in sodium-dependent glucose uptake after 30 mins in presence of [14C]-methyl-alpha -D-glucopyranoside by microbeta counting method. Type of data set: cell-based. The procedure, abridged: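 CHO-K1 cells stably expressing human SGLT1, preincubated 20 min in Na-free choline buffer (pH 7.4). Uptake buffer (140 mM NaCl, HEPES/Tris pH 7.4) with 0.1 mM methyl-α-D-glucopyranoside plus [14C] tracer and test compound, 30 min at 37 °C. Cells washed, lysed in NaOH, radioactivity counted. Choline-for-Na buffer as background. Six concentrations; IC50 vs untreated control; mean of at least two experiments.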

A short description of data set [9]: Permeability of the compound at pH 7.4 by PAMPA assay. The conditions noted are these: read-out: permeability. Type of data set: ADME. The procedure, abridged:
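PAMPA at pH 7.4: filter coated with GIT-0 lipid; donor compartment holds compound in universal buffer at 25 μM or 5 μM; permeability reported as ×10⁻⁶ cm/s.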
A general note: In PAMPA a lipid-coated filter parts donor from acceptor wells.

Each structure is given as a SMILES string.

Regarding `Cc1cc(O)c([C@@H]2O[C@H](CO)[C@@H](O)[C@H](O)[C@H]2O)cc1Cc1ccc(CCNC(=O)NC(CO)(CO)CO)cc1`, the dose excreted at 24 h came out at 30.2% in data set [1] and 36.2% in data set [3]. Further, the concentration at 24 h in [2] is 1110 ng/g. Also, in data set [4], the concentration at 72 h worked out at 803 ng/g. Moreover, the concentration at 2 h in data set [5] was determined as 1900 ng/g. Moreover, in data set [6], the Drug uptake worked out at 42%.
A word on the IC50: it is the concentration needed to halve the response being measured. Consider `COc1cc(C(C)C)c(Cc2ccc(/C=C/C(C)(C)C(=O)NC(C)(C)C(=O)N3CCN(C)CC3)cc2C)cc1[C@@H]1O[C@H](CO)[C@@H](O)[C@H](O)[C@H]1O`, for which the figures for the IC50 in [7] and in data set [8] were 281 nM and 55 nM, respectively.
Turning to `Cc1cc(/C=C/C(C)(C)C(=O)NC(C)(C)CO)ccc1Cc1cc([C@@H]2O[C@H](CO)[C@@H](O)[C@H](O)[C@H]2O)c(O)cc1C(C)C`, the IC50 in data set [7] worked out at 69 nM; in data set [8], 55 nM. In data set [9], the Papp worked out at 0.5 ×10⁻⁶ cm/s.
On to `Cc1cc(C)c([C@@H]2O[C@H](CO)[C@@H](O)[C@H](O)[C@H]2O)cc1Cc1ccc(/C=C/C(C)(C)C(=O)NC(C)(C)CO)cc1F`, for which the IC50 in data set [7] came out at 17 nM; in [8], 34 nM.
On the same counts, the results for `COc1cc(/C=C/C(C)(C)C(=O)NC(C)(C)CO)ccc1Cc1cc([C@@H]2O[C@H](CO)[C@@H](O)[C@H](O)[C@H]2O)c(C)cc1C` are 798 nM and 1170 nM.
For `Cc1cc(C)c([C@@H]2O[C@H](CO)[C@@H](O)[C@H](O)[C@H]2O)cc1Cc1ccc(/C=C/C(C)(C)C(=O)NC(C)(C)CO)cc1`, in that order: 10 nM and 22 nM.
For `Cc1cc(C)c([C@@H]2O[C@H](CO)[C@@H](O)[C@H](O)[C@H]2O)cc1Cc1ccc(/C=C/C(C)(C)C(=O)NC(C)(C)CO)cc1C(C)C`, in that order: 2130 nM and 12500 nM.
In the case of `CC(C)c1cc(O)c([C@@H]2O[C@H](CO)[C@@H](O)[C@H](O)[C@H]2O)cc1Cc1ccc(/C=C/C(C)(C)C(=O)NC(C)(C)CO)cc1`, the IC50 in [7] is 19 nM; in [8] it was 23 nM.

Values taken from ChEMBL document CHEMBL4308914, “Discovery of potent, low-absorbable sodium-dependent glucose cotransporter 1 (SGLT1) inhibitor SGL5213 for type 2 diabetes treatment” (Bioorg Med Chem, 2019).
